# High-throughput results (PubChem BioAssay)
# 14-3-3 Bad PPI – disrupts binding of bovine 14-3-3 zeta to phospho-Bad peptide. P63103. TR-FRET 14-3-3zeta/Dy647-pBad peptide displacement, 1 h. inhibition, % at 21.7 µM. hit rate 0.71% among 220,000;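 active = inhibition above about 70%, limit read from the data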;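 note: 0% = full 14-3-3 plus peptide FRET controls and 100% = background without 14-3-3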
# RBBP9 inh – blocks human serine hydrolase RBBP9; O75884; recombinant RBBP9, FP-Rh probe fluorescence polarization; inhibition, % at 7.94 µM; hit rate 0.2% among 220,000;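 active = inhibition above the campaign mean of all tested compounds plus 3 SD, cut at about 14% in these data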;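 note: plate controls were DMSO wells with RBBP9 for no effect and wells lacking RBBP9 protein for full effect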
#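 Measured by: FP readout at 525/598 nm; material: recombinant human RBBP9; also added: Serine-hydrolase probe FP-Rh, 375 nM pre-mixing; medium: Tris buffer pH 8.0, NaCl, Pluronic; replication: one well per compound; doses: one concentration, 7.94 µM nominal, 0.794% DMSO; timing: preincubation 30 min plus labeling 45 min at 25 °C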
# eIF4E-4G inh – blocks eIF4E binding to eIF4G | TR-FRET eIF4E-eIF4GI(517-606) binding, 2 h | hit rate 0.37% among 220,000 | P63073+Q04637 | inhibition, % at 21.7 µM;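 note: 0% = full FRET control wells and 100% = background wells lacking eIF4GI fragment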
# WT yeast gro inh – growth inhibition of WT yeast, mitochondrial fusion screen; mitochondrial fusion phenotypic screen, WT strain; inhibition, % at 10 µM; hit rate 2.1% among 190,000; in the data active = inhibition above about 58%; tested in S. cerevisiae
# EBV gp42 block – inhibitors of Epstein-Barr virus glycoprotein 42. AID 1085. inhibition, % (tested at 21.74 µM). Q1HVG2. hit rate 0.42% among 220,000. Fluorescence polarization binding assay, mP read-out; in the data active = inhibition above about 50%
# p47phox inh – p47phox (human) inhibition. AID 1274. inhibition, % at 24.7 µM. p47phox/p22phox peptide binding, fluorescence polarization, 2 h. hit rate 0.53% among 220,000. P14598;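 note: 0% = p47phox with labelled peptide and 100% = labelled peptide alone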
# Target sequence (P14598 whole entry, looked up): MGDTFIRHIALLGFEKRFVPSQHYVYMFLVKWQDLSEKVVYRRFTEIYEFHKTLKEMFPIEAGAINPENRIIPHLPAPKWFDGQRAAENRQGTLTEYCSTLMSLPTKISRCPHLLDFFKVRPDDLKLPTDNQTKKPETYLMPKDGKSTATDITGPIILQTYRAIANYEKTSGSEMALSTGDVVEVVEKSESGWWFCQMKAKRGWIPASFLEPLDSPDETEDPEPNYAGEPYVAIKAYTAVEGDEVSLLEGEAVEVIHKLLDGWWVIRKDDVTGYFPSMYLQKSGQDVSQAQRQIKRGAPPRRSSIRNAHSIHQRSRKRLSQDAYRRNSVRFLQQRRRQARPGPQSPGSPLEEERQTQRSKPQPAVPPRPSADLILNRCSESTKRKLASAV
# The depositor's hits bear a star; x = no result shown; [ ] = dose if it differs, or a comment. Compounds with a hit are over-represented: about 3.7% of the library has one in this group of screens.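 Rule for the calls, unless noted: active = inhibition above about 30% (limit read from the data); inactive = the rest.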
SMILES,14-3-3 Bad PPI,RBBP9 inh,eIF4E-4G inh,WT yeast gro inh,EBV gp42 block,p47phox inh
Cc1nc(N2CCN(C)CC2)c2sc(=S)n(-c3ccccc3)c2n1,-3,-8,5,8,-4,-10
O=C1OCCC1Sc1nnnn1-c1ccc(Cl)cc1 (stereo not drawn),0,-4,1,1,-10,x
Cc1ccc(NC(=O)CN2C(=O)S/C(=C\c3ccc(-c4cccc(C(=O)O)c4C)o3)C2=O)cc1C,87*,1,58*,-4,-12,-56
CN(C(=O)c1cccs1)c1ccc(OCC(=O)Nc2ccc(C(=O)O)cc2)cc1,-10,-4,-2,x,-3,-2
Cc1ccc2nc(Cl)c(/C=N/Nc3ccc(C(=O)O)cc3)cc2c1,7,-12,-4,x,15,-29
CCN1C(=O)/C(=c2\sc3nc(=O)c(Cc4ccccc4)nn3c2=O)c2ccccc21,-4,-10,4,x,-13,-2
O=C(c1ccco1)N1CCN(Cc2cn[nH]c2-c2cccc3ccccc23)CC1,-2,-6,0,x,-1,-6
CC(Oc1ccc(Cl)cc1Cl)c1ccnc2nc(N3CCOCC3)nn12 (stereo not drawn),-7,0,-5,75*,-7,-4
Cc1cc(C)n(-c2nc3ccccc3c(=O)n2OCc2ccc(F)cc2)n1,70*[fluorescence artefact?],-6,-3,-6,-5,6
COC(=O)CSc1nnc(-c2cccc(NC(=O)c3ccc(C)cc3)c2)n1C,37,-6,72*,25,-7,-2
Cn1c(C(O)C(O)c2ccccc2)nc2ccccc21 (stereo not drawn),-9,1,-4,-10,-1,6
Cc1nc(N2CCN(C)CC2)c2c(C)c(C(=O)Nc3ccc(F)cc3)sc2n1,4,-1,-2,x,-8,3
Cc1cc(C)n(NC(=S)NC2CCCCC2)c(=O)c1C#N,-5,10,4,x,-6,-2
COc1cc(/C=C(\C#N)C(=O)Nc2ccc3c(c2)OCCO3)ccc1O,-1,-17,-12,x,-46,-14
COc1ccc(S(=O)(=O)c2cnc3ccc(OC)cc3c2N2CCC3(CC2)OCCO3)cc1,4,-7,-1,4,17,-15
Cc1ccc(Cl)cc1Nc1nc(-c2sc(NC(=O)c3cccc(Cl)c3)nc2C)cs1,89*,-7,-20,28,-10,-26
O=C(COc1ccc(Cl)cc1)NCc1nnc(SCC(=O)Nc2ccc(F)cc2F)o1,-1,-2,2,-2,-3,-6
Cn1cccc1/C=N/n1c(-c2ccc(Cl)cc2)n[nH]c1=S,-4,-4,0,10,0,1
Cc1ccc(NC(=S)N(Cc2cccc(Br)c2)CC2CCC(C(=O)O)CC2)cc1Cl (stereo not drawn),-14,-3,2,64*,1,-15
Cc1ccc(-n2nc(C(=O)O)c(O)cc2=O)cc1,-4,2,0,-9,-16,-5
Cc1ccc(-c2csc3nc4c5ccccc5c(NCCCN5CCOCC5)nn4c(=O)c23)cc1,47,0,5,75*,5,26
O=C(N/N=C/c1ccc([N+](=O)[O-])cc1)c1cc(-c2ccc3c(c2)OCO3)n[nH]1,76*,0,-5,x,-20,15
Nc1nc(NC(=O)c2ccccc2)nn1-c1ccccc1,7,-2,4,-10,-6,-4
CCOc1ccccc1N1CCN(Cc2ccco2)CC1,8,4,7,-6,-2,1
Cc1ccc(-n2nnnc2SCC(=O)N2CCc3ccccc3C2)c(C)c1,3,-5,-6,61*,-1,4
CCN(CC)C(=O)c1sc2nc(-c3cccs3)cc(-c3ccc(Cl)cc3)c2c1N,-18,-16,-4,13,86*,-29
CCOc1ccc(NC(=O)CSc2nc3ccccc3c(=O)n2CCCC(=O)NCCCN2CCCC2=O)cc1,-5,-8,-5,-4,-17,1
COc1ccccc1CNC(=O)c1ccc(-c2ccccc2C(F)(F)F)o1,0,-12,11,64*,7,-15
